The values that follow come from ChEMBL document CHEMBL1129783, “Synthesis and modeling studies with monocyclic analogues of mycophenolic acid” (J Med Chem, 1996).

The subject of experiment [1] is L1210. The experiment is described as follows: Inhibitory activity of compound against L1210 leukemia cells in tissue culture. The following applies: Mus musculus. Format: functional, cell-based. In outline:
(§1)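 L1210 leukemia cells in tissue culture were exposed for 48 h to compounds dissolved in DMSO, at up to 100 μM (highest concentration tested). Read-out was growth inhibition, reported as IC50 or as percent inhibition at 100 μM.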

In experiment [2] the test system is L1210. The experiment is described as follows: Inhibitory activity of compound against L1210 leukemia cells in tissue culture at 100 uM. In kind it is functional. The following applies: Mus musculus. In outline: as §1
For experiment [3], the system named is HT-29. The experiment is described as follows: Inhibitory activity of compound against HT-29 human colon adenocarcinoma cell line; […]. Format: functional, cell-based.
The subject of experiment [4] is A121. The experiment is described as follows: Inhibitory activity of compound against human A121 ovarian cell line. Format: functional, cell-based.
Experiment [5] has as its system MCF7. As to the kind of experiment: Inhibitory activity of compound against human MCF-7 breast adenocarcinoma cell line. In kind it is functional, cell-based.
Experiment [6] has as its system A549. As to the kind of experiment: Inhibitory activity of compound against human A549 lung carcinoma cell line. In kind it is functional, cell-based.
In experiment [7] the test system is HT-29. The experiment is described as follows: Inhibitory activity of compound against HT-29 human colon adenocarcinoma cell line. Format: functional, cell-based.

A value given as a limit tells only on which side of the number the result lay.

A word on the IC50: it is the midpoint of a concentration-inhibition curve. Read a high IC50 as a need for much substance. On to `COc1c(C)cc(C(C)=O)c(O)c1C/C=C(\C)CCC(=O)O`, for which the IC50 in experiment [1] is above 100 µM. Same read-out and setting: under `COC(=O)c1cc(C)c(OC)c(C/C=C(\C)CCC(=O)O)c1O` stands above 100 µM. As usually defined, the inhibition is the change of the read-out against control, counted positive when it falls. High values mean strong suppression, low ones little suppression. In turn, `COc1c(Cl)cc(C(C)=O)c(O)c1C/C=C(\C)CCC(=O)O` had an inhibition at 100 µM in experiment [2] of 21%.

Regarding `COC(=O)c1ccc(OC)c(C/C=C(\C)CCC(=O)O)c1O`, the concentration for half-maximal inhibition (IC50) is above 100 µM in experiment [1] and “Not Active” in experiment [3]. Turning to `COc1c(Cl)cc(C(N)=O)c(O)c1C/C=C(\C)CCC(=O)O`, the IC50 in experiment [1] was above 100 µM.

Regarding `COC(=O)c1cc(Cl)c(OC)c(C/C=C(\C)CCC(=O)O)c1O`, in experiment [1], the IC50 is 61 µM. On the same count and under the same terms, with `COc1c(C)cc(C(N)=O)c(O)c1C/C=C(\C)CCC(=O)O` the figure was above 100 µM.

Consider `COc1ccc(C(C)=O)c(O)c1C/C=C(\C)CCC(=O)O`, for which the IC50 in experiment [4] is above 32.5 µM; in experiment [5], above 32.5 µM; in experiment [1], above 100 µM; in experiment [6], above 32.5 µM; in experiment [3] it was “Not Active”. With `COc1ccc(C(N)=O)c(O)c1C/C=C(\C)CCC(=O)O`, the half-inhibitory concentration (IC50) in experiment [1] was above 100 µM; in experiment [3], “Not Active”.

`COc1c(C)c2c(c(O)c1C/C=C(\C)CCC(=O)O)C(=O)OC2` [MYCOPHENOLIC ACID]: the 50% inhibitory concentration (IC50) in experiment [1] is below 0.2 µM; in experiment [7] it was 0.4 µM.
